Reference: ChEMBL document CHEMBL1687889, “Antitumor agents. 284. New desmosdumotin B analogues with bicyclic B-ring as cytotoxic and antitubulin agents” (J Med Chem, 2011)
Activity calls are given as the source filed them. The calls are words filed in the database; no cut-off is given here.

Assays:
MCF7 = assay: Antiproliferative activity against human MCF7 cells after 3 days by sulforhodamine B assay; type: functional; details: MCF7, 72 h
A549 = assay: Antiproliferative activity against human A549 cells after 3 days by sulforhodamine B assay; type: functional; details: A549, 72 h
Outline: (§1)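 Cells grown in RPMI-1640 with 25 mM HEPES, 0.25% sodium bicarbonate, 10% FBS and 100 μg/mL kanamycin. Exposed to compound for 3 days, with at most 0.5% v/v DMSO. Attached cells fixed in cold 50% TCA, stained with 0.4% sulforhodamine B, and the bound dye solubilized. A562 read. GI50 is the concentration giving a 50% absorbance drop versus untreated cells.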

HepG2 = assay: Antiproliferative activity against human HepG2 cells after 3 days by sulforhodamine B assay; type: functional; details: HepG2, 72 h
Outline: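 Sulforhodamine B assay over 3 days in culture, with at most 0.5% v/v DMSO. Attached cells fixed in cold 50% TCA, stained with 0.4% SRB, and the dye solubilized. Absorbance read at 562 nm. GI50 is the concentration causing a 50% fall in absorbance relative to untreated cells.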

KB = assay: Antiproliferative activity against human KB cells after 3 days by sulforhodamine B assay; type: functional; details: 72 h; outline: as §1
PC-3 = assay: Antiproliferative activity against human PC3 cells after 3 days by sulforhodamine B assay; type: functional; details: PC-3, 72 h
[1] = Antiproliferative activity against human KBVIN cells after 3 days by sulforhodamine B assay; type: functional; details: 72 h; outline: as §1
HCT-8 [2] = assay: Antiproliferative activity against human HCT8 cells after 3 days by sulforhodamine B assay; type: functional; details: HCT-8, 72 h; outline: as §1
[3] = Inhibition of tubulin assembly after 20 mins by turbidimetric assay; details: read-out: IC50
Outline: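 Turbidimetry at 350 nm. 10 μM (1.0 mg/mL) tubulin preincubated with compound for 15 min at 30 °C without GTP, then chilled, and 0.4 mM GTP added. Turbidity followed for 20 min at 30 °C after a temperature jump from 0 °C. IC50 is the concentration halving the turbidity increase relative to control.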

[4] = Displacement of [3H]colchicine from tubulin at 5 uM for 10 mins
Outline: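 1.0 μM tubulin incubated with 5.0 μM [3H]colchicine and 5.0 μM inhibitor for 10 min at 37 °C, when control samples reach about 40–60% of maximal colchicine binding. Result given as percent inhibition of colchicine binding.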

HCT-8 [5] = assay: Antiproliferative activity against human HCT8 cells at 20 ug/ml after 3 days by sulforhodamine B assay; type: functional, cell-based

SMILES	GI50 (MCF7) [µM]	GI50 (A549) [µM]	GI50 (HepG2) [µM]	GI50 (KB) [µM]	GI50 (PC-3) [µM]	GI50 [1] [µM]	GI50 (HCT-8 [2]) [µM]	IC50 [3] [µM]	inhibition [4] [%]	Activity (HCT-8 [5])
CCC1=C(O)c2c(oc(-c3cccc4ccccc34)cc2=O)C(CC)(CC)C1=S	3.22	1.86	8.42	1.41	16.6	2.7	8.17	–	–	–
CC1=C(O)c2c(oc(-c3csc4ccccc34)cc2=O)C(C)(C)C1=O	–	0.23	0.57	0.11	0.91	0.09	1.08	2.4	69	–
CCC1=C(O)c2c(oc(-c3cccc4ccccc34)cc2=S)C(CC)(CC)C1=S	14.1	5.95	24.1	7.38	24.1	5.95	13.3	–	–	–
CCC1=C(O)C2=C(OC(c3cccc4ccccc34)CC2=O)C(CC)(CC)C1=O (stereo unspecified)	–	7.99	9.02	5.93	12.6	3.87	9.28	–	–	–
CCC1=C(O)c2c(oc(-c3ccc(-c4ccccc4)cc3)cc2=O)C(CC)(CC)C1=O	15.7	18.1	19.3	18.1	8.45	12.1	–	–	–	inactive
CCC1=C(O)c2c(oc(-c3ccc4cc(OC)ccc4c3)cc2=O)C(CC)(CC)C1=O	8.37	16.8	13.4	10.8	4.78	9.57	12	–	–	–
CCC1=C(OC)C(CC)(CC)c2oc(-c3cccc4ccccc34)cc(=O)c2C1=O	20.9	16.7	20.7	11.2	14.7	9.7	11.7	–	–	–
CCC1=C(O)c2c(oc(-c3cc4ccccc4s3)cc2=O)C(CC)(CC)C1=O	15.2	14	15.7	11.2	3.81	9.9	19	–	–	–
CCC1=C(O)c2c(oc(-c3ccc4c(c3)OCO4)cc2=O)C(CC)(CC)C1=O	11.3	26.2	11.8	18.3	5.24	17	13.1	–	–	–
CCC1=C(O)c2c(oc(-c3cn(C)c4ccccc34)cc2=O)C(CC)(CC)C1=O	17.4	5.63	21.7	18.7	20.5	2.81	15.9	–	–	–
CCC1=C(O)c2c(oc(-c3ccc4c5c(cccc35)CC4)cc2=O)C(CC)(CC)C1=O	3.62	6.04	4.59	2.17	6.04	1.93	2.42	–	–	–
CCC1=C(O)c2c(oc(-c3ccc(OC)c4ccccc34)cc2=O)C(CC)(CC)C1=O	3.59	1.48	1.48	1.67	2.39	1.56	3.35	2.7	31	–
CCC1=C(O)c2c(oc(-c3cnc4ccccc4c3)cc2=O)C(CC)(CC)C1=O	19.3	12.8	14.9	15.4	12.8	14.9	12.8	–	–	–
CCC1=C(O)c2c(oc(-c3cc4ccccc4c4ccccc34)cc2=O)C(CC)(CC)C1=O [6,8,8-TRIETHYL-2-(PHENANTHREN-9-YL) DESMOSDUMOTIN B]	9.13	18.3	–	11.4	13.7	9.82	12.8	–	–	–
CCC1=C(OC)C(CC)(CC)c2oc(-c3cccc4ccccc34)c(Br)c(=O)c2C1=O	11	4.77	14.5	9.13	10.8	9.96	7.68	–	–	–
CCC1=C(O)c2c(oc(-c3coc4ccccc34)cc2=O)C(CC)(CC)C1=O	–	9.79	17.7	4.5	28	2.09	15.6	–	–	–
CCC1=C(O)c2c(oc(-c3cccc4ccccc34)cc2=O)C(CC)(CC)C1=O [2-(NAPHTHALEN-1-YL)-6,8,8-TRIETHYL DESMOSDUMOTIN B]	1.55	1.55	2.06	1.55	1.03	0.77	1.03	2.3	43	–
CC[C@]1(O)C[C@H]2CN(CCc3c([nH]c4ccccc34)[C@@](C(=O)OC)(c3cc4c(cc3OC)N(C=O)[C@H]3[C@@](O)(C(=O)OC)[C@H](OC(C)=O)[C@]5(CC)C=CCN6CC[C@]43[C@@H]65)C2)C1 [VINCRISTINE]	–	0.007	–	0.004	–	9.09	0.036	–	–	–
CCC1=C(O)c2c(oc(-c3ccc(C)c4ccccc34)cc2=O)C(CC)(CC)C1=O	0.75	0.5	1.24	0.47	2.49	0.27	0.62	2.7	50	–
CCC1=C(O)c2c(oc(-c3c(C)ccc4ccccc34)cc2=O)C(CC)(CC)C1=O	13.7	17.4	16.7	19.9	12.4	19.9	17.4	–	–	–
CCC1=C(O)c2c(oc(-c3ccc4c(c3)OCCO4)cc2=O)C(CC)(CC)C1=O	1.89	1.52	1.52	1.26	1.52	1.14	2.27	6.5	33	–
CC1=C(O)c2c(oc(-c3ccc(C)c4ccccc34)cc2=O)C(C)(C)C1=O	–	1.25	1.33	0.61	13.3	0.72	2.56	2.5	37	–
CC1=C(O)c2c(oc(-c3ccc4c(c3)OCCO4)cc2=O)C(C)(C)C1=O	–	–	23.7	0.76	1.5	0.65	1.3	3.7	36	–
CC1=C(O)c2c(oc(-c3cccc4ccccc34)cc2=O)C(C)(C)C1=O [2-(NAPHTHALEN-1-YL)DESMOSDUMOTIN B]	1.73	1.73	–	0.29	1.45	0.58	1.16	–	–	–
